Format in all cases: ADME
Series [1] has as its target T1, UDP-glucuronosyltransferase 2A1 (Homo sapiens, UniProt P0DTE4).
T1 sequence (P0DTE4 whole entry): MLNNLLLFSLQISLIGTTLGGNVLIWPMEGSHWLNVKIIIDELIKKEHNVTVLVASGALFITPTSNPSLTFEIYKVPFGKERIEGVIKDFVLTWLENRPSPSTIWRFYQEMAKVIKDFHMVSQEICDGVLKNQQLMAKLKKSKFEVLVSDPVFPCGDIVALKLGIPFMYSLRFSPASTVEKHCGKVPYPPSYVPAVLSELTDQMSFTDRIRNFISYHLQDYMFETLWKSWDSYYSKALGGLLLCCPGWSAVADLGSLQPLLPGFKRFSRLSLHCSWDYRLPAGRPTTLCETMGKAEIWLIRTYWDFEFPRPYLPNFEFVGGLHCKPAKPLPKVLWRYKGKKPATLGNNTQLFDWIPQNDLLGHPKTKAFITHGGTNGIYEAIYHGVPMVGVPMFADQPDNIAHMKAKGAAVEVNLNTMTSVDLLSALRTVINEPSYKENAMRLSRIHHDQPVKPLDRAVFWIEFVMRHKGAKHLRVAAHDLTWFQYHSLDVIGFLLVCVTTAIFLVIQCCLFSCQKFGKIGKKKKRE
Description: Drug metabolism assessed as recombinant human C-terminal His-tagged UGT2A1-mediated 16-epiestriol-17-glucuronide formation at 200 uM after 15 to 60 mins by HPLC analysis in presence of UDPGA. As to conditions: recombinant enzyme. A digest of the protocol: (§1)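 Screening at a single substrate concentration of 200 μM, in triplicate. The reaction used 5 or 50 µg of UGT-enriched insect cell membranes in 50 mM phosphate pH 7.4 with 10 mM MgCl₂ and 5 mM UDPGA, 10% final DMSO. Incubation was 15–60 min at 37°C. Perchloric acid stopped the reaction and supernatants were analysed by HPLC. Controls lacked UDPGA. Rates were normalized to relative UGT expression level.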

Series [2] deals with Liver microsome. Description: Drug metabolism in human liver microsomes assessed as 16-epiestriol-3-glucuronide formation after 15 to 60 mins by Michaelis-Menten equation analysis in presence of UDPGA. A digest of the protocol: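 Pooled human liver microsomes (30 donors), 0.5 or 10 µg, with alamethicin at 5% of total protein. Incubated with 50 mM phosphate pH 7.4, 10 mM MgCl₂, 5 mM UDPGA and 10% DMSO for 15–60 min at 37°C. Each glucuronide regioisomer quantified by HPLC, in triplicate, with substrate consumption at or below 10%.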
In general terms: Liver microsomes are a subcellular fraction often used to study metabolism.

In series [3] the target is T2, UDP-glucuronosyltransferase 2B17 (Homo sapiens, UniProt O75795).
T2 sequence (O75795 whole entry): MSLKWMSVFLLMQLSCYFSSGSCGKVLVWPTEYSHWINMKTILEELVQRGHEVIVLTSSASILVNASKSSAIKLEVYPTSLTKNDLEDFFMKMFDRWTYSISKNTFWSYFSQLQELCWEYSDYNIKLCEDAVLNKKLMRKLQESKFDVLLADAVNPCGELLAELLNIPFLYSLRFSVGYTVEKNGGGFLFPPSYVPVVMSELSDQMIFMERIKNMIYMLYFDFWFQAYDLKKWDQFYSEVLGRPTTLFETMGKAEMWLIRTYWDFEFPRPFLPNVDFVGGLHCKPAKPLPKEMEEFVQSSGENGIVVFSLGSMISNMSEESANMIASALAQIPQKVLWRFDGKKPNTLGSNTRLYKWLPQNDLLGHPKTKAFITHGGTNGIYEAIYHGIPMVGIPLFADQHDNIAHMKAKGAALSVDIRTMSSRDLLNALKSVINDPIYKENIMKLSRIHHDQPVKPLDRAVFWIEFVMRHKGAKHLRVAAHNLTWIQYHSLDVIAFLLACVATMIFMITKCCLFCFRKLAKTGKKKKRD
Briefly: Drug metabolism assessed as recombinant human C-terminal His-tagged UGT2B17-mediated 17-epiestriol glucuronide metabolite formation after 15 to 60 mins by HPLC analysis in presence of UDPGA. Particulars: recombinant enzyme.

The target in series [4] is T3, UDP-glucuronosyltransferase 1A3 (Homo sapiens, UniProt P35503).
T3 sequence (P35503 whole entry): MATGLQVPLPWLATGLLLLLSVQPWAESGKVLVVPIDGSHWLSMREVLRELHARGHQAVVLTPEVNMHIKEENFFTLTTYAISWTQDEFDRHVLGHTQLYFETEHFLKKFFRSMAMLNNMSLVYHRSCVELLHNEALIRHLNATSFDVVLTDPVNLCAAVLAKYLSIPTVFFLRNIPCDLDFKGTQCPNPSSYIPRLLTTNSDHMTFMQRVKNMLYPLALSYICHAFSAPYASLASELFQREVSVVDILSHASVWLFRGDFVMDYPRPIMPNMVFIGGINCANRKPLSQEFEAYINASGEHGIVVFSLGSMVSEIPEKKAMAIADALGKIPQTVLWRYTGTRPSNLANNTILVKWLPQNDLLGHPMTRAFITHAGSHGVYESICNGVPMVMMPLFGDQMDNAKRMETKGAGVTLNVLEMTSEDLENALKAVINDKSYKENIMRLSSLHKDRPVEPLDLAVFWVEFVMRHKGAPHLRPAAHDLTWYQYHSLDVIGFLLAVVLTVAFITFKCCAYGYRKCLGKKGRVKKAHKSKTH
Description: Drug metabolism assessed as recombinant human C-terminal His-tagged UGT1A3-mediated estradiol-3-glucuronide formation at 200 uM after 15 to 60 mins by HPLC analysis in presence of UDPGA. As to conditions: recombinant enzyme. A digest of the protocol:
as §1

`C[C@]12CC[C@@H]3c4ccc(O)cc4CC[C@H]3[C@@H]1C[C@H](O)[C@@H]2O` [EPIESTRIOL]: in series [1], the Drug metabolism result is “metabolite_detected”. Further, in series [2], the Km (as a rule, the substrate concentration at which the rate is half of its maximum) came out at 2.38 mM and the maximum rate (Vmax) – broadly, the rate approached at saturating substrate – is 569 pmol/min/mg.

Regarding `C[C@]12CC[C@@H]3c4ccc(O)cc4CC[C@H]3[C@@H]1C[C@@H](O)[C@H]2O`, the Drug metabolism result in series [3] is “metabolite_not_detected”.

As to `C[C@]12CC[C@@H]3c4ccc(O)cc4CC[C@H]3[C@@H]1CC[C@@H]2O` [ESTRADIOL], the Drug metabolism result in series [4] was “metabolite_detected”.

The values above are taken from ChEMBL document CHEMBL3525985, “Regiospecificity and stereospecificity of human UDP-glucuronosyltransferases in the glucuronidation of estriol, 16-epiestriol, 17-epiestriol, and 13-epiestradiol” (Drug Metab Dispos, 2013).
